Data published in ChEMBL document CHEMBL1124929, “Indolo[2,1-a]isoquinolines. Syntheses, steroid hormone receptor binding affinities, and cytostatic activity” (1990).

Experiments:
[1] = target: T1, Androgen Receptor (Bos taurus) (UniProt Q5EM59); experiment: Relative binding affinity(RBA) for 50% displacement of [3H]mibolerone from Androgen receptor compared to testorone
T1 sequence (whole entry): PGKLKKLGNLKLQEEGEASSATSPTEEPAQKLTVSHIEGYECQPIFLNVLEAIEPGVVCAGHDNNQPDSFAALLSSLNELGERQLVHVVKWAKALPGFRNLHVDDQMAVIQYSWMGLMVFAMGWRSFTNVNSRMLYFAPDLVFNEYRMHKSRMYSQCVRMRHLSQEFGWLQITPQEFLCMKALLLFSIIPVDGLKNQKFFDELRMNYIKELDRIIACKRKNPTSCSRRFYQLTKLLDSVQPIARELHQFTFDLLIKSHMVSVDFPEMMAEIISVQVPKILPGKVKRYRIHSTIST
Outline: (§1)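 Receptor source was calf uterine cytosol (105000g supernatant, 3 mg/mL protein in assay). Buffers were Tris/EDTA pH 7.4, with NaN₃ for ER, molybdate/glycerol for AR, and sucrose for PR. Tracers were 1 nM [³H]estradiol, [³H]mibolerone or [³H]Org 2058. Incubation was at 0–4 °C for 16 h (ER) or 2 h (AR, PR), with 4–6 competitor concentrations. Nonspecific binding used 2 µM of the unlabeled hormone. Separation was by dextran-coated charcoal. RBA is the ratio of IC50 values for hormone and compound ×100, mean of two triplicate experiments.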

[2] = target: Estrogen receptor (Bos taurus) (UniProt Q9XSB5+P49884); experiment: Relative binding affinity(RBA) for 50% displacement of [3H]-estradiol from Estrogen receptor compared to 17-beta-estradiol; format: protein assay; outline: as §1
[3] = organism: Bos taurus; experiment: Relative binding affinity(RBA) as ratio of progesterone and compound required to displace [3H]-org 2058 binding to Progesterone receptor by 50%; outline: as §1
[4] = test system: MDA-MB-231; experiment: Cytostatic effect on hormone-independent MDA-MB 231 human breast cancer cell proliferation at 1x10E-5 M; format: functional
Outline: (§2)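 Cells were plated at about 2 × 10⁴ per well in six-well dishes. MCF-7 cells were grown in modified improved MEM with 5% NCS, switched to charcoal-treated NCS two weeks before the test, and exposed for 5 days with a re-dose on day 4. MDA-MB 231 cells were grown in McCoy 5a with 10% NCS and exposed for 2 days. Compounds were given 1 day after plating in 0.1% DMSO, with DMSO-matched controls. Read-out was cell number as % T/C, mean of three experiments with six dishes.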

[5] = test system: MDA-MB-231; experiment: Effect on [3H]thymidine incorporation into MDA-MB 231 human breast cancer cells at 1x10E-5 M; format: functional
Outline: (§3)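 Cells were seeded at ~2 × 10⁴ per well, treated from the next day in 0.1% DMSO, with DMSO controls. MCF-7 cells were held in charcoal-stripped NCS for 2 weeks, treated for 5 days and re-dosed on day 4. MDA-MB 231 cells were grown in McCoy 5a/10% NCS and treated for 2 days. At the end, 1 µCi [³H]thymidine per well was added for 2 h. Result is % T/C, mean of three experiments × six dishes.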

[6] = test system: MDA-MB-231; experiment: Effect on [3H]-thymidine incorporation into MDA-MB 231 human breast cancer cells at 1x10E-6M; format: functional; outline: as §3
[7] = test system: MDA-MB-231; experiment: Cytostatic effect on hormone-independent MDA-MB 231 human breast cancer cell proliferation at5x10E-6M; format: functional; outline: as §2
[8] = test system: MDA-MB-231; experiment: Effect on [3H]thymidine incorporation into MDA-MB 231 human breast cancer cells at 5x10E-6M; format: functional; outline: as §3
[9] = test system: MCF7; experiment: Effect on hormone-dependent MCF-7 human breast cancer cell proliferation at 5x10E-6M; format: functional; outline: as §2
[10] = test system: MCF7; experiment: Effect on [3H]thymidine incorporation into MCF-7 human breast cancer cells at 5x10E-6M; format: functional; outline: as §3
[11] = test system: MCF7; experiment: Effect on hormone-dependent MCF-7 human breast cancer cell proliferation at 1x10E-5 M; format: functional; outline: as §2
[12] = test system: MCF7; experiment: Effect on [3H]thymidine incorporation into MCF-7 human breast cancer cells at 1x10E-5 M; format: functional; outline: as §3
[13] = test system: MCF7; experiment: Effect on hormone-dependent MCF-7 human breast cancer cell proliferation at 1x10E-6M; format: functional; outline: as §2
[14] = test system: MCF7; experiment: Effect on [3H]thymidine incorporation into MCF-7 human breast cancer cells at 1x10E-6M; format: functional; outline: as §3
[15] = target: T2, Estrogen receptor (Mus musculus) (UniProt O08537+P19785); experiment: (§4) Estrogenic activity in uterotrophic assay in immature mice at 2 ug subcutaneous dose; format: functional
T2 sequence (O08537 whole entry, looked up): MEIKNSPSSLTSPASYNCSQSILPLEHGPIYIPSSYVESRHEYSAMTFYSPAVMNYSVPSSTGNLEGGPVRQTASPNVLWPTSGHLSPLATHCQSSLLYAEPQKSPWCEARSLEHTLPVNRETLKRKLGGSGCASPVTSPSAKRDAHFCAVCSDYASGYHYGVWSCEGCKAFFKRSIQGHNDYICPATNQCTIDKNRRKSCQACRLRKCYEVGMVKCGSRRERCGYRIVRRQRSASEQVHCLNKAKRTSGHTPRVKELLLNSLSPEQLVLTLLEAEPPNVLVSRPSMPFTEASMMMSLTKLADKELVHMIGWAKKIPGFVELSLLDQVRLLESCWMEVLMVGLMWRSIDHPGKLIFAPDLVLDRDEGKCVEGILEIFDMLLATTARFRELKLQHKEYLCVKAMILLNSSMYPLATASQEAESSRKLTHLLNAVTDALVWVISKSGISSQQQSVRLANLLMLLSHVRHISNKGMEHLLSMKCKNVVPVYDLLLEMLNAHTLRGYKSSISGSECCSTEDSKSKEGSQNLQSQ
T2 sequence (P19785 whole entry, looked up): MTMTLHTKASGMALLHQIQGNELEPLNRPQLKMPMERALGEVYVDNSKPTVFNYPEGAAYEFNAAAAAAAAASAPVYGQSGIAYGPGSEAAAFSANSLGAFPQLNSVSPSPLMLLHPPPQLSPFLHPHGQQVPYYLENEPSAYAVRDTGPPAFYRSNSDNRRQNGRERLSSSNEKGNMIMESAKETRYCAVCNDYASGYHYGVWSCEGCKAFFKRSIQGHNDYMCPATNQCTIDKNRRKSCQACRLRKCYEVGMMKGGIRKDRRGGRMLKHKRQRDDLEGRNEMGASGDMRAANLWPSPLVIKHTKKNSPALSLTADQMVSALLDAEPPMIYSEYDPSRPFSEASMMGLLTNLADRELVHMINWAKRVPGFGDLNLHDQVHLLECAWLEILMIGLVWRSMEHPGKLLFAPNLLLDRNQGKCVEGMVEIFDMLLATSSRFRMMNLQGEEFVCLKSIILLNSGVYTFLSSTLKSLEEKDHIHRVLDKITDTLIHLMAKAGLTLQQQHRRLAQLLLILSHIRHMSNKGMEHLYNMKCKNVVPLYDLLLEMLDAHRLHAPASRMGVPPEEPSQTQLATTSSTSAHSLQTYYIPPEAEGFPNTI
Outline: (§5)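 Immature female NMRI mice, 20 days old, in groups of 6-10, were dosed sc once daily for three consecutive days. Compounds were given in PEG/0.9% saline 1:1; vehicle controls were included. Animals were killed 24 h after the last dose. Uteri were fixed in Bouin solution and the effect was taken as uterine dry weight (mg)/body weight (g) ×100, given as mean ± SD.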

[16] = target: T2, Estrogen receptor (Mus musculus); experiment: (§6) Estrogenic activity in uterotrophic assay in immature mice at 50.0 ug subcutaneous dose; format: functional; outline: as §5
[17] = target: T2, Estrogen receptor (Mus musculus); experiment: (§7) Estrogenic activity in uterotrophic assay in immature mice at 10.0 ug subcutaneous dose; format: functional; outline: as §5
[18] = target: T2, Estrogen receptor (Mus musculus); experiment: as §4; format: functional; outline: as §5; remark: listed apart in the source
[19] = target: T2, Estrogen receptor (Mus musculus); experiment: (§8) Estrogenic activity in uterotrophic assay in immature mice at 250 ug subcutaneous dose; format: functional; outline: as §5
[20] = target: T2, Estrogen receptor (Mus musculus); experiment: as §6; format: functional; outline: as §5; remark: listed apart in the source
[21] = target: T2, Estrogen receptor (Mus musculus); experiment: as §8; format: functional; outline: as §5; remark: listed apart in the source
[22] = target: T2, Estrogen receptor (Mus musculus); experiment: as §7; format: functional; outline: as §5; remark: listed apart in the source
[23] = target: T2, Estrogen receptor (Mus musculus); experiment: Inhibition of 0.4 ug estrone-stimulated uterine growth in mice at 10.0 ug subcutaneous dose; format: functional
Outline: (§9)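 Immature 20-day-old female NMRI mice received sc injections on three consecutive days. Each injection held 0.4 µg estrone plus the compound in PEG/saline 1:1. […] Significance was tested by Mann-Whitney U test.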

[24] = target: T2, Estrogen receptor (Mus musculus); experiment: Inhibition of 0.4 ug estrone-stimulated uterine growth in mice at 2 ug subcutaneous dose; format: functional; outline: as §9
[25] = target: T3, Androgen receptor (Mus musculus) (UniProt P19091); experiment: Inhibition of testosterone-stimulated seminal vesicle growth in castrated mice supplemented with 0.3 mg of TP at 1000.0 ug; format: functional
T3 sequence (whole entry): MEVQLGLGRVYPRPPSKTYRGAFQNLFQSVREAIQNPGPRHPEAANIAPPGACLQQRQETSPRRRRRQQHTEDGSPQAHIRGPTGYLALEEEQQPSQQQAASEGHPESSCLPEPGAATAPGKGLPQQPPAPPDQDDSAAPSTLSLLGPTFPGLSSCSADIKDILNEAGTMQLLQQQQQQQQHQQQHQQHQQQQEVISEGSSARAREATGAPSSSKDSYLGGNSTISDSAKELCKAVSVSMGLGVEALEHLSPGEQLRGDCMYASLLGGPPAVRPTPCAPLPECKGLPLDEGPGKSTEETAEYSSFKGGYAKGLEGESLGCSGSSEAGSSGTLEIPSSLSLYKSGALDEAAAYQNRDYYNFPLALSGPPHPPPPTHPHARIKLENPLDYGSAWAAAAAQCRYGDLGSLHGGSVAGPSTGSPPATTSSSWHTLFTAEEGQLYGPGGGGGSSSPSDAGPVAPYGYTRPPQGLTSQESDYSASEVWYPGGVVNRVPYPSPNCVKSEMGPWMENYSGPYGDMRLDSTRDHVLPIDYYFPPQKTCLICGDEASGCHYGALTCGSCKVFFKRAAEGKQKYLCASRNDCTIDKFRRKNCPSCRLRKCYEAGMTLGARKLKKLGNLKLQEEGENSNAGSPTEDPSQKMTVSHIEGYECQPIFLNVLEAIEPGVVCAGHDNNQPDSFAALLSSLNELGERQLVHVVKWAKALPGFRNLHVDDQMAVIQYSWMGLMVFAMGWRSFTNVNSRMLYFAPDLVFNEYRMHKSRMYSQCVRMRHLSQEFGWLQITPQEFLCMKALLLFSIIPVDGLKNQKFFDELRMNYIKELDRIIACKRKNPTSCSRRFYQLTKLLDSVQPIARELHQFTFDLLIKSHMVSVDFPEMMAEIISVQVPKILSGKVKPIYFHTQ
Outline: (§10)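 Adult male mice, 23–25 g, six per group, were used intact or castrated via the scrotal route under ether 5 days before the test. Castrates received 0.3 mg testosterone propionate daily. Compounds were injected daily in olive oil for nine days. Seminal vesicles were taken 24 h later, fixed in Bouin solution, dried overnight at 100 °C and weighed. Result is organ mg/body g ×100; % inhibition = [1 − treated/control] × 100.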

[26] = target: T2, Estrogen receptor (Mus musculus); experiment: Inhibition of 0.4 ug estrone-stimulated uterine growth in mice at 250 ug subcutaneous dose; format: functional; outline: as §9
[27] = target: T3, Androgen receptor (Mus musculus); experiment: Relative effect on seminal vesicle weight in adult and castrated mice at 1000 ug dose; format: functional, tissue-based; outline: as §10
[28] = target: T3, Androgen receptor (Mus musculus); experiment: Relative effect on seminal vesicle weight in adult and castrated mice supplemented with 0.3 mg TP at 1000 ug dose; format: functional, tissue-based; outline: as §10
[29] = target: T3, Androgen receptor (Mus musculus); experiment: Relative effect on seminal vesicle weight in adult and castrated mice at 100 ug dose; format: functional, tissue-based; outline: as §10
[30] = target: T2, Estrogen receptor (Mus musculus); experiment: Inhibition of 0.4 ug estrone-stimulated uterine growth in mice at 50.0 ug subcutaneous dose; format: functional; outline: as §9
[31] = test system: MDA-MB-231; experiment: Cytostatic effect on hormone-independent MDA-MB 231 human breast cancer cell proliferation at 1x10E-6M; format: functional; outline: as §2
[32] = target: T3, Androgen receptor (Mus musculus); experiment: Inhibition of seminal vesicle weight in intact mice at 100 ug

CC(=O)Oc1ccc2c(c1)cc1n2CCc2cc(OC(C)=O)c(OC(C)=O)cc2-1
RBA [1]: < 0.01
RBA [2]: 0.15
RBA [3]: < 0.01

CC(=O)Oc1ccc2cc3n(c2c1)CCc1cc(OC(C)=O)c(OC(C)=O)cc1-3
RBA [1]: < 0.01
RBA [2]: 0.05

CC(=O)Oc1ccc2c(c1)CCn1c-2cc2ccc(OC(C)=O)cc21
RBA [1]: 0.2
RBA [2]: 0.16
RBA [3]: 0.01

CCC1Cc2cc(OC(C)=O)ccc2-c2cc3ccc(OC(C)=O)cc3n21 (configuration not stated)
RBA [1]: 2.5
RBA [2]: 4
T/C [4]: 11%
T/C [5]: 8%
T/C [6]: 93%
T/C [7]: 11%
T/C [8]: 11%
T/C [9]: 39%
T/C [10]: 24%
T/C [11]: 6%
T/C [12]: 2%
T/C [13]: 67%
T/C [14]: 42%
Effect [15]: 11.5
Effect [16]: 18.5
Effect [17]: 44.5
Effect [18]: 49.6
Effect [19]: 48.2
Effect [20]: 18.5
Effect [21]: 40.5
Effect [22]: 15.7
inhibition [23]: 17.4%
inhibition [24]: 2.8%
inhibition [25]: 12%
inhibition [26]: 6.8%
RBA [3]: 0.05
Relative seminal vesicle weight [27]: 121
Relative seminal vesicle weight [28]: 200
Relative seminal vesicle weight [29]: 156
inhibition [30]: 31%
T/C [31]: 98%
inhibition [32]: 21%

CC(=O)Oc1cc2c(cc1OC(C)=O)-c1cc3cc(OC(C)=O)c(OC(C)=O)cc3n1CC2
RBA [1]: < 0.01
RBA [2]: < 0.01
